From PubChem BioAssay
PglD inh: inhibitors of Campylobacter jejuni PglD acetyltransferase; purified PglD enzyme, DTNB colorimetric CoA detection; inhibition, % at 12.5 µM; 0.098% of 360,000 active; in the data active = inhibition above about 16%, passing the limit was not always enough; inconclusive = no clear call, values can overlap the other calls
DENV2 CPE rescue: inhibitors of DENV2 cytopathic effect | DENV2-infected cells, cytopathic effect rescue, plate reader | CPE inhibition, % at 9.99 µM | 1.7% of 350,000 active | AID 651640; in the data active = CPE inhibition above about 20%, passing the limit was not always enough; inconclusive = no clear call, values can overlap the other calls; tested in BHK-21 cells
XiGFP reactiv: activators of X-chromosome reactivation in mouse fibroblasts. activation, % at 7.58 µM. 0.055% of 360,000 active. XiGFP mouse fibroblasts, % GFP-positive cells imaging, 3 d; cells co-treated with 5-aza-dC sensitizer; scaled so ellipticine positive control = 100%;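 active = mean normalized replicate activation at least 10% and every replicate at or above 10%; inconclusive = only one of the two criteria met; inactive = mean below 10% and not all replicates reach 10%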
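System: 68-5-11 XiGFP fibroblast line | Buffer or medium: DMEM containing 5-aza-dC | Compound: Single point | Times: Compounds 3 days, fix/stain 15 min at room temperature | Benchmarks: Positive control ellipticine, 6 µM final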
C2C12 statin: protects C2C12 myotubes from simvastatin toxicity. ATP luminescence, 48 h; scaled: DMSO 0, geranylgeraniol control 100. rescue of ATP level, % at 7.49 µM. 0.78% of 330,000 active. AID 602340;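 active = mean ATP rescue above about 67%, or every replicate alone reaching that limit, limit read from the data, passing the limit was not always enough; inconclusive = no clear call, values can overlap the other calls; inactive = mean under the limit and some replicate under it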;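 also: myotubes were challenged with 10 µM simvastatin during compound exposure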
FGF22 binding: binders of recombinant human FGF22 by thermal shift; Q9HCT0; SYPRO orange fluorescence; percent of sucrose octasulfate shift, DMSO zero; activity (Tm shift, normalised), % at 9.99 µM; 1.5% of 340,000 active; AID 651658;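 active = mean Tm shift, scaled 0 neutral to 100 positive control, at about 1.3% or above, every replicate too, limit read from the data; inconclusive = no clear call, values can overlap the other calls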
Target sequence (Q9HCT0 whole entry, looked up): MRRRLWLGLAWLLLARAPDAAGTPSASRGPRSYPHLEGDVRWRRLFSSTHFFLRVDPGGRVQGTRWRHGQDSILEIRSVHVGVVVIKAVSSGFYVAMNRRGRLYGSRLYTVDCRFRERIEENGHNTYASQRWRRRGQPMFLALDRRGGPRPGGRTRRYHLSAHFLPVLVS
E-sel inducer: E-selectin induction on HUVECs | P16581 | HUVEC E-selectin immunofluorescence imaging; normalized: neutral wells 0, TNF-alpha wells 100 | activation, % at 7.58 µM | 0.37% of 260,000 active;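 active = mean E-selectin-positive cell signal at least 10% of the positive control, reached in at least 60% of replicates, without over 20% cell loss; inconclusive = no rule given, readout overlaps actives, possibly toxicity-flagged; inactive = the rest, including those meeting only one limit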
Target sequence (P16581 whole entry, looked up): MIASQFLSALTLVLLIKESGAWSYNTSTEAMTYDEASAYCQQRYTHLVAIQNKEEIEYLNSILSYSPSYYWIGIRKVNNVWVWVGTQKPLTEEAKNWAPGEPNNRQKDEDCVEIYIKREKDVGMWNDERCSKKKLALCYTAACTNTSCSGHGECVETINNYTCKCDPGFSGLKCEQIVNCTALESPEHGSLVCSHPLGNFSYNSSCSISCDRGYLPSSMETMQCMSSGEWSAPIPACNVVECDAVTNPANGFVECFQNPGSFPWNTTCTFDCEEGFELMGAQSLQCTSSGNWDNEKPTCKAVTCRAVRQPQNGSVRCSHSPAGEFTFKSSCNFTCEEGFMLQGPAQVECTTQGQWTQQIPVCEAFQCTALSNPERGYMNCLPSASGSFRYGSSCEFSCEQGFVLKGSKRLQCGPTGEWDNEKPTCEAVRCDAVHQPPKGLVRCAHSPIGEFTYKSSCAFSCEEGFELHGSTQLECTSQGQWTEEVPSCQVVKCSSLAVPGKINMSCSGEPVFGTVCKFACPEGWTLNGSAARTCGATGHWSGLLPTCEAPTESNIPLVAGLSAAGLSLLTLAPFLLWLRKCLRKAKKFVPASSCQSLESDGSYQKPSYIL
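Test system: HUVEC | Signal: Immunofluorescence imaging | Read-out: Percent E-selectin-positive cells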
Of the large screens only hits and unclear results are named; the others gave an inactive call. Shown are actives, neighbours in structure and some others; about 3.3% of the full set was active somewhere.

CCCC#Cc1cnc2c(c1)C(=O)N([C@@H](C)CO)C[C@H](C)[C@H](CN(C)C(=O)NCCC)O2	none
Cc1ccc(S(=O)(=O)Nc2ccc3c(c2)C(=O)N([C@@H](C)CO)C[C@@H](C)[C@H](CN(C)S(=O)(=O)c2cccs2)OCCCC[C@H](C)O3)cc1	none (no result: C2C12 statin)
C[C@@H]1CN([C@@H](C)CO)C(=O)c2cc(C#Cc3ccc(F)cc3)cnc2O[C@@H]1CN(C)C	none (no result: E-sel inducer)
C=CCn1c(N)c(C(=O)N2CCOCC2)sc1=S	none (no result: PglD inh, DENV2 CPE rescue, XiGFP reactiv, FGF22 binding, E-sel inducer)
O=C(Nc1ccccc1F)N[C@H]1CC[C@@H](CC(=O)N2CCCCC2)O[C@H]1CO	none
Cc1ccc(S(=O)(=O)Oc2ccccc2-c2ccccc2)cc1	FGF22 binding 43.2
Cc1noc(C)c1NC(=O)Nc1ccc2c(c1)CC(=O)N([C@@H](C)CO)C[C@@H](C)[C@@H](CN(C)S(=O)(=O)c1ccccc1)O2	none
Cc1noc(C)c1NC(=O)Nc1cccc2c1O[C@@H](CN(C)Cc1ccc(-c3ccccc3)cc1)[C@H](C)CN([C@H](C)CO)C2=O	DENV2 CPE rescue 39, C2C12 statin inconclusive
C[C@H]1CN([C@@H](C)CO)C(=O)c2cccc(NC(=O)C3CC3)c2O[C@H]1CN(C)S(=O)(=O)c1cn(C)cn1	none
CCCC(=O)Nc1ccc2c(c1)C(=O)N(C)C[C@@H](OC)[C@@H](C)CN(Cc1ccncc1)[C@@H](C)CO2	none (no result: PglD inh, DENV2 CPE rescue, FGF22 binding)
COc1ccc2sc(-c3ccccc3OC)c(-c3ccc(O)cc3)c2c1	DENV2 CPE rescue inconclusive, C2C12 statin 131.5, E-sel inducer 41.6
Fc1ccccc1NC(=S)Nn1cnnc1	DENV2 CPE rescue 44
N#CCC(=O)N/N=C/c1ccccc1Cl	FGF22 binding 43.7 (no result: PglD inh, C2C12 statin)
COc1cccc(S(=O)(=O)N(C)C[C@H]2Oc3cc(C#CCN(C)C)ccc3S(=O)(=O)N([C@H](C)CO)C[C@@H]2C)c1	none
O=C(COc1ncnc2sccc12)Nc1ccc(F)cc1F	FGF22 binding 43.9 (no result: PglD inh, C2C12 statin, E-sel inducer)
COC(=O)c1sc2cc([N+](=O)[O-])cc(SCC(C)C)c2c1N	FGF22 binding 44 (no result: PglD inh, C2C12 statin, E-sel inducer)
O=C(Nc1cc2c(cc1[N+](=O)[O-])OCCO2)c1cccnc1	FGF22 binding 43
Cc1ccc(S(=O)(=O)Nc2ccc3c(c2)C(=O)N([C@@H](C)CO)C[C@H](C)[C@@H](CN(C)C(=O)Nc2ccccc2)OCCCC[C@H](C)O3)cc1	none (no result: C2C12 statin)
CC(=O)N(C)C[C@H]1Oc2cc(C#CC(C)C)ccc2S(=O)(=O)N([C@H](C)CO)C[C@@H]1C	none
CC(C)C(NC(=O)c1ccco1)C(=O)OCC(=O)Nc1ccc(C(N)=O)cc1 (configuration not stated)	FGF22 binding 43.3 (no result: PglD inh, C2C12 statin, E-sel inducer)
CCOc1ccc(CCN2C(=S)N([C@@H](Cc3ccc(O)cc3)CN3CCC[C@@H]3CN3C(=S)NC[C@@H]3CC(C)C)C[C@@H]2Cc2ccccc2)cc1	none
O=C(Cc1cn(Cc2ccccc2)c2ccccc12)Nc1ccc(Oc2cccnc2)cc1	DENV2 CPE rescue 49 (no result: PglD inh, C2C12 statin)
CC(C)NC(=O)Nc1cccc2c1O[C@@H](CN(C)C(=O)Nc1cccc3ccccc13)[C@@H](C)CN([C@@H](C)CO)C2=O	DENV2 CPE rescue inconclusive
CCC(=O)N1CCCCN2[C@H](C1)[C@H](c1ccc(-c3cccnc3)cc1)[C@@H]2CO	DENV2 CPE rescue 38
C[C@@H]1CN([C@H](C)CO)C(=O)Cc2cc(NC(=O)CCCCCC(=O)Nc3ccccc3N)ccc2O[C@@H]1CN(C)Cc1ccc(-c2ccccc2)cc1	none
CC(=O)c1ccc(OC2(C)CCN(Cc3ccc4ccccc4c3)C2)cc1 (configuration not stated)	DENV2 CPE rescue 117 (no result: E-sel inducer)
COc1ccccc1CCc1nnc(CCC(=O)NCCOc2cccnc2)o1	FGF22 binding 43.7 (no result: E-sel inducer)
COc1cccc(Nc2nc3ccc(OC)cc3s2)c1	none (no result: PglD inh, C2C12 statin)
CC(C)NC(=O)N1CC2(C1)[C@H](c1ccccc1)[C@@H](CO)N2C(=O)C1CC1	none (no result: PglD inh, C2C12 statin, FGF22 binding)
CC1=CC(C)(C)N2C(=O)C3(C(C#N)=C(N)OC4=C3C(=O)CC(C)(C)C4)c3c(C)c(C)cc1c32 (configuration not stated)	C2C12 statin 92 (no result: XiGFP reactiv, E-sel inducer)
CCN1CCN(c2ccc(S(=O)(=O)N3CCCCC3)cc2NC(=O)c2ccc(C)c(C)c2)CC1	DENV2 CPE rescue 38 (no result: E-sel inducer)
Cc1c(C(=O)Nc2ccc(C(=O)Nc3ccccc3)cc2)cccc1[N+](=O)[O-]	DENV2 CPE rescue 25.9
CCOc1ccc(CC(=O)Nc2ccc(NC(=O)c3ccco3)cc2)cc1OCC	FGF22 binding 43.9
O=C(O)Cn1c2c(c3ccccc31)CSc1ccc(Cl)cc1-2	FGF22 binding 1.9
COc1ccccc1/C=C/C=C1\Oc2c(ccc(O)c2CN(C)C)C1=O	none (no result: E-sel inducer)
CC(C)C#Cc1ccc2c(c1)O[C@H](CN(C)C(=O)NC(C)C)[C@H](C)CN([C@@H](C)CO)S2(=O)=O	none
O=C1C2CCCCC2C(=O)N1Cc1ccccc1 (configuration not stated)	FGF22 binding 43.5 (no result: PglD inh)
COc1ccc(-c2ccc3c(c2)[C@@H]2[C@@H](CCN2C(=O)c2ccc4c(c2)OCO4)[C@@H](CO)N3)cc1	DENV2 CPE rescue 74, C2C12 statin inconclusive
CCC(=O)Nc1ccc2c(c1)OC[C@H](C)N(C(=O)c1cnccn1)C[C@H](C)[C@H](OC)CN(C)C2=O	none (no result: PglD inh, DENV2 CPE rescue, FGF22 binding)
O=S(=O)(Nc1cc(Sc2cccc3cccnc23)c(O)c2ccccc12)c1ccccc1	XiGFP reactiv 52.8 (no result: PglD inh, C2C12 statin, E-sel inducer)
COc1cccc(NC(=O)CN(C)C(=O)Cc2ccc3c(c2)CCC3)c1	none (no result: E-sel inducer)
CCOc1ccccc1C(=O)Nc1cc(C)ccc1NC(=O)c1ccco1	FGF22 binding 1.7
CCOc1ccc(C(=O)Nc2nc(C)cc(C)n2)cc1[N+](=O)[O-]	C2C12 statin 93.1 (no result: DENV2 CPE rescue, FGF22 binding, E-sel inducer)
CN1CCN(c2ccc(NC(=S)NC(=O)c3cccc4c(Br)cccc34)cc2)CC1	C2C12 statin 125.8 (no result: E-sel inducer)
CCC(=O)N1[C@H](CN(CC)C(C)=O)[C@@H](c2ccc(-c3cccnc3)cc2)[C@@H]1CO	none
CO[C@@H]1CN(C)C(=O)c2ccc(NC(=O)c3ccno3)cc2OC[C@@H](C)NC[C@@H]1C	none (no result: PglD inh, C2C12 statin, FGF22 binding)
CCOc1ccc2nc(N3CCCC(C(=O)N4CCN(CC)CC4)C3)sc2c1 (configuration not stated)	C2C12 statin 116.3
Cc1c(C(C)C)c(=O)n(-c2ccc(S(=O)(=O)NC3CCCCC3)cc2)n1C	none (no result: PglD inh, C2C12 statin, E-sel inducer)
O=C(Nc1cccc(-c2nnc(-c3ccco3)o2)c1)c1ccccc1	FGF22 binding 43 (no result: C2C12 statin)
C[C@H](CO)N1C[C@H](C)[C@H](CN(C)Cc2ccncc2)Oc2ccc(NC(=O)Cc3ccccc3)cc2C1=O	none
COc1ccc(S(=O)(=O)Nc2c(C)nn(C)c2C)cc1Br	DENV2 CPE rescue 30.8
Cc1noc(C)c1NC(=O)Nc1cccc2c1O[C@H](CN(C)Cc1ccc(C(F)(F)F)cc1)[C@H](C)CN([C@@H](C)CO)C2=O	DENV2 CPE rescue 21
COc1ccc2c3c(n(C)c2c1)[C@H](CO)N(C(=O)C1CC1)CC31CCN(C(=O)C2CCOCC2)CC1	none (no result: PglD inh, C2C12 statin)
